Screening results from PubChem BioAssay.
An excerpt weighted towards active compounds, which were near 2.8% of everything screened.
PAFAH1B2 inh: PAFAH1B2 enzyme inhibitors, primary screen, biochemical, fluorescence polarization, human; Platelet-activating factor acetylhydrolase IB subunit alpha2 (Homo sapiens), P68402; recombinant PAFAH1B2, FP-rhodamine activity probe; inhibition, % at 3.39 µM; 1.2% of 340,000 active;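 active = inhibition above the mean of all tested compounds plus 3 SD, cut at about 24% in these data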;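 also: 0% = enzyme with DMSO and 100% = wells lacking PAFAH1B2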
Target sequence (P68402 whole entry, looked up): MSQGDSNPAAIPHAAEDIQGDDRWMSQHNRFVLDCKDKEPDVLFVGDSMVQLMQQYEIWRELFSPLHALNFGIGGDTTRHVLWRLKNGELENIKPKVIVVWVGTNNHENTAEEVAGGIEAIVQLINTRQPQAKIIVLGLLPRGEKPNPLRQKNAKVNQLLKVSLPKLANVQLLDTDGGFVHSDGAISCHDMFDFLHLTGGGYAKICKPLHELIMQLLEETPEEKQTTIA
HTRA1 inhibitor: HTRA1 serine protease inhibitors, primary screen, biochemical, fluorescence polarization, HTS; Q92743; recombinant HTRA1, FP-rhodamine activity-based probe; inhibition, % at 5.96 µM; 0.5% of 340,000 active; AID 504803, 2011; in the data active = inhibition above about 36%;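 also: 0% = enzyme with DMSO and 100% = wells lacking enzyme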
pPAFAH FP inh: pPAFAH enzyme inhibitors, primary screen, biochemical, fluorescence polarization, human; recombinant pPAFAH, FP-rhodamine probe fluorescence polarization; Platelet-activating factor acetylhydrolase (Homo sapiens), Q13093; 1.5% of 330,000 active; inhibition, % at 3.39 µM; AID 463082, 2010;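 active = inhibition above the mean inhibition across the screen plus 3 SD, cut at about 25% in these data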;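 also: inhibitors block binding of the rhodamine activity-based probe so polarization drops; 0% = enzyme with DMSO and 100% = wells lacking pPAFAH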
mABHD4 FP: ABHD4 inhibitors, primary screen, biochemical, fluorescence polarization, mouse; purified mABHD4, FP-Rh probe fluorescence polarization; inhibition, % at 8.92 µM; 0.54% of 370,000 active; (Lyso)-N-acylphosphatidylethanolamine lipase (Mus musculus), Q8VD66;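 active = inhibition exceeding the mean over every tested compound plus 3 SD, cut at about 30% in these data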;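 also: 0% = plate median of compound wells and 100% = S159A mutant with DMSO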
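Assay system: mABHD4 protein; medium: HEPES pH 7.0, NaCl, Pluronic buffer; dosing: 8.92 µM, single dose; schedule: 45 min + 60 min at 25 °C; signal: FP readout, ex 525 nm / em 598 nm; read-out: normalized percent inhibition of probe labeling; repeats: single replicate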
PAFAH2 FP inh: PAFAH2 enzyme inhibitors, primary screen, biochemical, fluorescence polarization, human | Platelet-activating factor acetylhydrolase 2, cytoplasmic (Homo sapiens), Q99487 | recombinant PAFAH2, FP-rhodamine activity probe | inhibition, % at 3.39 µM | 0.99% of 340,000 active;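 active = inhibition above the mean over all tested compounds plus 3 SD, cut at about 30% in these data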;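 also: inhibitors block probe labeling of enzyme so polarization drops; 0% = enzyme with DMSO and 100% = wells lacking PAFAH2 protein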
PAFAH1B3 inh: PAFAH1B3 enzyme inhibitors, primary screen, biochemical, fluorescence polarization, human. Platelet-activating factor acetylhydrolase IB subunit alpha1 (Homo sapiens), Q15102. recombinant PAFAH1B3, FP-rhodamine probe. inhibition, % at 3.39 µM. 0.28% of 340,000 active. AID 492972, 2010;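 active = inhibition above the screen-wide average of all tested compounds plus 3 SD, cut at about 25% in these data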;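 also: 0% = enzyme with DMSO only and 100% = wells lacking PAFAH1B3 protein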
Target sequence (Q15102 whole entry, looked up): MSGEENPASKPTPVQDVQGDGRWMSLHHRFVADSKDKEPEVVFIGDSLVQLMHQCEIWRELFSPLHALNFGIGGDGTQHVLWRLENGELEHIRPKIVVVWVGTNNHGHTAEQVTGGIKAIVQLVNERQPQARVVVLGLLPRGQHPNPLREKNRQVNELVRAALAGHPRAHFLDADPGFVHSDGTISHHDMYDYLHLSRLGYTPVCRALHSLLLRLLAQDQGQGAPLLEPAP
PAFAH2 confirm: PAFAH2 enzyme inhibitors, confirmation, biochemical, fluorescence polarization, human. 65% of 2,300 active. recombinant PAFAH2, FP-rhodamine activity probe. inhibition, % at 3.39 µM. shares compounds with PAFAH2 FP inh;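 active = mean inhibition over three repeats above a set limit taken from the earlier primary screen, cut at about 30% in these data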;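 also: inhibitor blocks binding of rhodamine activity probe so polarization falls; 0% = enzyme with DMSO and 100% = wells lacking PAFAH2 protein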
The depositor's hits bear a star; x = no result given.

SMILES	PAFAH1B2 inh	HTRA1 inhibitor	pPAFAH FP inh	mABHD4 FP	PAFAH2 FP inh	PAFAH1B3 inh	PAFAH2 confirm
COc1cc2c(cc1OC)-c1c3c(cc4c1[C@@H](C2)N(C)CC4)OCO3	-6	10	18	10	2	16	x
O=C1NC(=S)N(c2ccccc2)C(=O)/C1=C/c1ccco1	2	5	24	18	30*	6	59*
O=C(NC1CCCCC1)N1Cc2ccc(Br)cc2-n2nncc2C1	x	x	x	-1	x	x	x
Cn1cccc1/C=C1\C(=O)NC(=O)N(Cc2ccccc2Cl)C1=O	2	21	x	5	30*	3	11
O=C(CN1C(=O)[C@@H](Cc2ccccc2)N=C(c2ccccc2)c2ccccc21)NC1CCCCC1	x	x	x	-2	x	x	x
Cc1ccc(/C=C2\C(=O)NC(=O)N(CC3CCCO3)C2=O)s1 (stereo unspecified)	5	4	0	0	33*	2	8
COc1ccc(-c2nc3ccccc3c(=O)o2)cc1	3	7	-4	-4	78*	-3	71*
N#Cc1ccc(NC(=S)N2Cc3ccc(Br)cc3-n3nncc3C2)cc1	x	x	x	-6	x	x	x
Cc1cccc(NC(=O)COC(=O)c2cc(C)n(C3CC3)c2C)c1	8	-31	5	5	40*	2	2
O=C(CN1CC(c2ccccc2)CC1=O)Nc1ccccc1 (stereo unspecified)	-2	-5	0	0	44*	1	25
O=C1CC(=O)N(c2cccc(C(F)(F)F)c2)C(=O)N1	4	-5	2	-4	0	7	x
N#CC1c2ccccc2-n2nncc2CN1C(=O)c1ccc([N+](=O)[O-])o1 (stereo unspecified)	x	x	x	6	x	x	x
CC(=O)Nc1ccc(C(=O)OCC(=O)Nc2ccc(Cl)cc2C(=O)c2ccccc2)cc1	-9	-29	-8	-16	69*	-7	73*
COc1ccc2nc(-c3ccc(CN4CCC(n5nnc6ccccc65)CC4)cc3)c(-c3ccccc3)nc2c1	x	x	x	-12	x	x	x
Cc1cc(C)cc(N2C(=O)NC(=O)/C(=C\c3cccn3-c3ccccc3)C2=O)c1	18	2	5	-4	46*	-5	34*
O=C(c1cc2c(s1)-c1ccccc1OC2)N1CCC2(CC1)OCCO2	4	-2	19	0	31*	2	18
CN1CC[C@@H]2CN[C@H](c3ccccc3Br)C[C@@H]21	x	x	x	7	x	x	x
CN1c2ccc(Br)cc2[C@H]2NCC[C@H]2[C@H]1CO	x	x	x	2	x	x	x
O=C(CNC(=O)OCc1ccccc1)NC(Cc1ccccc1)P(=O)(Oc1ccccc1)Oc1ccccc1 (stereo unspecified)	x	x	x	6	x	x	x
COc1ccc(/C=C2/C(=O)N(Cc3ccco3)C(=O)N(C(C)C)C2=O)cc1	1	-8	11	-48	30*	1	-1
COC(=O)C1(N(C)c2ccccc2)CCN(Cc2ccccc2)CC1	x	x	x	5	x	x	x
Cn1cc(C(=O)OCC(=O)NC2CCCC2)c2ccccc21	-2	-6	5	-3	59*	0	37*
CC(=O)Nc1cc(C(=O)N2CCC3(CC2)OCCO3)ccc1S(=O)(=O)c1ccc(C)cc1	-3	5	4	-4	8	9	x
O=C(COC(=O)c1ccc(O)cc1)Nc1ccc(Cl)cc1C(=O)c1ccccc1	2	-68	5	-48	63*	1	61*
Cc1cc(/C=C2/C(=O)NC(=O)N(Cc3ccco3)C2=O)c(C)n1-c1ccccc1	10	-5	12	-3	33*	12	23
Cc1ccc(S(=O)(=O)Nc2cc(C(=O)N3CCC4(CC3)OCCO4)ccc2N2CCCCC2)cc1	7	-7	21	-1	60*	3	49*
CN1C(=O)C(=Cc2ccc(SC3CCCCC3)o2)C(=O)N(C)C1=O	20	-10	12	2	30*	-2	33*
